Results on 4 molecules are retold here after ChEMBL document CHEMBL1135527, “Synthesis and evaluation of 2'-substituted 4-(4'-carboxy- or 4'-carboxymethylbenzylidene)-N-acylpiperidines: highly potent and in vivo active steroid 5alpha-reductase type 2 inhibitors” (J Med Chem, 2002).

Assay [1] has as its system Rattus norvegicus. Description: Mean percentage of inhibition of the T-induced hypertrophic response was calculated according to the equation %inhibition = 100 x (Ct-D)/(Ct-Cc) at a dose 12.2 mg/kg by subcutaneous administration. The format is functional. As to conditions: sc. The gist of the method: (§1)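 Male rats castrated at 21 days old by scrotal incision under ether anaesthesia; eight groups of eight. One week later, testosterone propionate 1 mg/kg and test agent or vehicle in oil given once daily for 4 days. Testosterone and test agent were given by separate sc injections, or the test agent was given orally. Test doses 11.3–12.2 mg/kg, 10 times equimolar to finasteride 1 mg/kg.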

The subject of assay [2] is Rattus norvegicus. Put plainly: In vivo ventral prostate weights in juvenile castrated rats treated with testosterone propionate (11.3 mg/kg) compound, by subcutaneous administration. The format is functional, Prostate gland. In short, it runs like this: as §1
The target of assay [3] is T1, 3-oxo-5-alpha-steroid 4-dehydrogenase 2 (Homo sapiens, UniProt P31213).
T1 sequence (P31213 whole entry): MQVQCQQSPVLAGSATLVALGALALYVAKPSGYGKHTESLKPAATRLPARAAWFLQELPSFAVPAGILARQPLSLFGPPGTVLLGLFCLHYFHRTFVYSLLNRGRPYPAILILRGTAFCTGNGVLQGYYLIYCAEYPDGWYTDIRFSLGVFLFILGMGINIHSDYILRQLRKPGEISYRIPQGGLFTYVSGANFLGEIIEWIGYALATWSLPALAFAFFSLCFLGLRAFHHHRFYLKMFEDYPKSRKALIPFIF
Description: Inhibition of Steroid 5-alpha-reductase type 2 from human benign prostatic hyperplasia (BPH) tissue. The gist of the method: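 Human BPH prostate 105000g pellet (nuclei, mitochondria, microsomes) prepared in citrate buffer pH 5.5. Incubation of about 125 μg protein for 30 min at 37 °C in 40 mM citrate pH 5.5 with 100 μM NADPH, 0.21 μM [1,2-³H]testosterone and 2% DMSO. Reaction stopped with NaOH, steroids extracted with ether, T/DHT separated by radio-HPLC. Single 10 μM test or IC50; duplicates.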

Assay [4] has as its target T2, 3-oxo-5-alpha-steroid 4-dehydrogenase 2 (Rattus norvegicus, UniProt P31214).
T2 sequence (P31214 whole entry): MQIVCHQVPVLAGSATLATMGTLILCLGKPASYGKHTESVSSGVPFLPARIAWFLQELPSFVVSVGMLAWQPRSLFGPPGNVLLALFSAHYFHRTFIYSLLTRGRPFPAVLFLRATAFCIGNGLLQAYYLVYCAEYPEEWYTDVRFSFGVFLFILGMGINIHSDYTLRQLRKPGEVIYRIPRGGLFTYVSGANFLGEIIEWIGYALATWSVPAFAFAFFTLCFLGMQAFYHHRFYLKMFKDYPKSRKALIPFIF
Description: Inhibition of Steroid 5-alpha-reductase type 2 of rat ventral prostate (RVP). The format is tissue-based, Prostate gland. In short, it runs like this:
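Type 2 source: rat ventral prostate homogenized in citrate buffer pH 5.5, 105000g pellet. About 250 μg protein incubated 30 min at 37 °C in 40 mM citrate pH 5.5 with 200 μM NADPH, 0.21 μM [1,2-³H]testosterone and 2% DMSO. NaOH stop, ether extraction, radio-HPLC of T/DHT. Result given as % inhibition at 10 μM or IC50, run in duplicate.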

Assay [5] has as its target T3, 3-oxo-5-alpha-steroid 4-dehydrogenase 1 (Homo sapiens, UniProt P18405).
T3 sequence (P18405 whole entry): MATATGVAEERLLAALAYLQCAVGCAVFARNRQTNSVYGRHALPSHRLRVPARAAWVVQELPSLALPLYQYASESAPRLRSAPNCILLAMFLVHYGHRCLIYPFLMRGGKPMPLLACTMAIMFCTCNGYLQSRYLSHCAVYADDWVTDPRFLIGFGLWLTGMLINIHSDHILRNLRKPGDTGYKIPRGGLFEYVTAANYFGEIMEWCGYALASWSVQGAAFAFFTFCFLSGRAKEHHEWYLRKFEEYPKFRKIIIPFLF
Description: In vitro inhibitory activity against Steroid 5-alpha-reductase type I of human DU 145 prostatic tumor cell line. In short, it runs like this:
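Intact human prostatic carcinoma DU145 cells (type 1 enzyme source), seeded at 180 000 cells/well and left to adhere overnight, incubated 6 h at 37 °C in 5% CO2 with compound in DMSO in complete medium; substrate tritiated androstenedione 5 nM. Medium extracted with diethyl ether, steroids separated by radio-HPLC. Screened at 10 μM, duplicate; product formed as % of uninhibited control.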

The target in assay [6] is T4, 3-oxo-5-alpha-steroid 4-dehydrogenase 1 (Rattus norvegicus, UniProt P24008).
T4 sequence (P24008 whole entry): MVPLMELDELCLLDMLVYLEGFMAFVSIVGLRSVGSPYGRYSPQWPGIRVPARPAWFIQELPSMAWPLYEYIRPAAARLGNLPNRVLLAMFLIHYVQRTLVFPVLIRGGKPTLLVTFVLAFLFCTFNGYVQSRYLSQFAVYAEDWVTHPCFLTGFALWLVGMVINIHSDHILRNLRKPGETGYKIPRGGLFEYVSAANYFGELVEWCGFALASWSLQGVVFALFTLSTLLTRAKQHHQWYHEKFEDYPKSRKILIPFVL
Put plainly: Inhibition of Steroid 5-alpha-reductase type I from rat ventral prostate (RVP). The format is tissue-based, Prostate gland. In short, it runs like this:
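Rat ventral prostate 105000g pellet made in 20 mM phosphate pH 6.6 with […] and 1 mM DTT at 0–4 °C. About 250 μg protein incubated 30 min at 37 °C in 40 mM phosphate pH 6.6 with 200 μM NADPH, 0.21 μM [1,2-³H]testosterone and 2% DMSO. Ether extraction, radio-HPLC of T and DHT. % inhibition at 10 μM or IC50; duplicates.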

The subject of assay [7] is Rattus norvegicus. Put plainly: In vivo ventral prostate weights in juvenile castrated rats treated with testosterone propionate (1 mg/kg). The format is functional, Prostate gland. The gist of the method: as §1
Assay [8] has as its system Rattus norvegicus. Description: In vivo ventral prostate weights in juvenile castrated rats treated with testosterone propionate (11.3 mg/kg) compound, by oral administration. The class given is functional, Prostate gland. In short, it runs like this:
as §1

Assay [9] deals with Rattus norvegicus. Description: Mean percentage of inhibition of the T-induced hypertrophic response was calculated according to the equation %inhibition = 100 x (Ct-D)/(Ct-Cc) at a dose 11.3 mg/kg by oral administration. The class given is functional. In short, it runs like this: as §1
In assay [10] the test system is Rattus norvegicus. Description: Mean percentage of inhibition of the T-induced hypertrophic response was calculated according to the equation %inhibition = 100 x (Ct-D)/(Ct-Cc) at a dose 11.3 mg/kg by subcutaneous administration. The format is functional. As to conditions: sc. In short, it runs like this:
as §1

One may read the inhibition in vivo as the change of the read-out against control, counted positive when it falls. As a reminder, the IC50 is the concentration that inhibits the measured activity by half.

On to `CCC(=O)O[C@H]1CC[C@H]2[C@@H]3CCC4=CC(=O)CC[C@]4(C)[C@H]3CC[C@]12C.O=C(O)Cc1ccc(C=C2CCN(C(=O)C(C3CCCCC3)C3CCCCC3)CC2)c(F)c1`, for which the inhibition in vivo at 12.2 mg/kg in [1] is 55%. The Weight in assay [2] is recorded as 26.4 (mg of prostate) (100g of body weight)-1.
Consider `CC(C)(C)NC(=O)[C@H]1CC[C@H]2[C@@H]3CC[C@H]4NC(=O)C=C[C@]4(C)[C@H]3CC[C@]12C` [FINASTERIDE], for which the IC50 in [3] was found to be 5 nM; in assay [4] it was 11 nM; in assay [5] it was 41 nM; in assay [6], 10 nM.
In the case of `CCC(=O)O[C@H]1CC[C@H]2[C@@H]3CCC4=CC(=O)CC[C@]4(C)[C@H]3CC[C@]12C` [TESTOSTERONE PROPIONATE], the Weight in [7] is on record as 41.6 (mg of prostate) (100g of body weight)-1.
For `CCC(=O)O[C@H]1CC[C@H]2[C@@H]3CCC4=CC(=O)CC[C@]4(C)[C@H]3CC[C@]12C.O=C(O)c1ccc(C=C2CCN(C(=O)C(C3CCCCC3)C3CCCCC3)CC2)cc1`, the Weight is 31.6 (mg of prostate) (100g of body weight)-1 in assay [8] and 27.9 (mg of prostate) (100g of body weight)-1 in [2]. Besides, the values for the inhibition in vivo at 11.3 mg/kg in [9] and in assay [10] were 36% and 49%, respectively.
